Source: ChEMBL document CHEMBL5131404, “Lipophilic quinolone derivatives: Synthesis and in vitro antibacterial evaluation” (2022)
Values after ≈ are worked out from the molar mass of the structure shown.

Columns and labels:
Type in all cases: functional
[1] = test system: Pseudomonas aeruginosa; test: Antibacterial activity against Pseudomonas aeruginosa ATCC 27853
How it was run: (§1)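 Broth microdilution MIC following CLSI guidelines. Strains were grown on Mueller-Hinton agar beforehand. The MIC is the lowest compound concentration that inhibits bacterial growth, determined at least three times in independent experiments.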

[2] = test system: Staphylococcus aureus; test: Antibacterial activity against methicillin-resistant Staphylococcus aureus 197
How it was run: (§2)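 Strains grown on Mueller-Hinton agar. MIC by broth microdilution following CLSI guidelines, taken as the lowest concentration inhibiting bacterial growth. Determined at least three times in independent experiments.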

[3] = test system: Staphylococcus aureus; test: Antibacterial activity against methicillin-resistant Staphylococcus aureus 196; how it was run: as §2
[4] = test system: Escherichia coli; test: Antibacterial activity against Escherichia coli 202; how it was run: as §1
[5] = test system: Neisseria gonorrhoeae; test: Antibacterial activity against Neisseria gonorrhoeae ATCC 19424
How it was run: (§3)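 Agar dilution MIC. Strains were cultured on GC agar with 2% v/v Vitox and 1% haemoglobin. Suspensions of 10^5 CFU/mL were spotted in duplicate onto the same supplemented GC agar containing various compound concentrations, then incubated 24-48 h at 37°C in 5% CO2. The MIC is the lowest concentration inhibiting growth, from at least three independent experiments.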

[6] = test system: Streptococcus pneumoniae; test: Antibacterial activity against Streptococcus pneumoniae ATCC 49169; how it was run: as §1
[7] = test system: Staphylococcus aureus; test: Antibacterial activity against Staphylococcus aureus ATCC 29213; how it was run: as §1
[8] = test system: Pseudomonas aeruginosa; test: Antibacterial activity against Pseudomonas aeruginosa 143; how it was run: as §1
[9] = test system: Pseudomonas aeruginosa; test: Antibacterial activity against Pseudomonas aeruginosa 142; how it was run: as §1
[10] = test system: Acinetobacter baumannii; test: Antibacterial activity against Acinetobacter baumannii 140; how it was run: as §1
[11] = test system: Acinetobacter baumannii; test: Antibacterial activity against Acinetobacter baumannii 139; how it was run: as §1
[12] = test system: Acinetobacter baumannii; test: Antibacterial activity against Acinetobacter baumannii ATCC 19606; how it was run: as §1
[13] = test system: Escherichia coli; test: Antibacterial activity against Escherichia coli ATCC 35218; how it was run: as §1
[14] = test system: Escherichia coli; test: Antibacterial activity against Escherichia coli 203; how it was run: as §1
[15] = test system: Neisseria gonorrhoeae; test: Antibacterial activity against Neisseria gonorrhoeae WHO C; how it was run: as §3
[16] = test system: Neisseria gonorrhoeae; test: Antibacterial activity against Neisseria gonorrhoeae WHO E; how it was run: as §3
[17] = test system: Neisseria gonorrhoeae; test: Antibacterial activity against Neisseria gonorrhoeae WHO M
How it was run: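 Agar dilution on GC agar base with 2% v/v Vitox and 1% haemoglobin containing graded compound concentrations. Suspensions at 10^5 CFU/mL spotted in duplicate. Incubation 24-48h, 37°C, 5% CO2. MIC taken as the lowest concentration inhibiting growth, determined at least three times in independent experiments.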

[18] = test system: Neisseria gonorrhoeae; test: Antibacterial activity against Neisseria gonorrhoeae Barla194; how it was run: as §3
[19] = test system: Neisseria gonorrhoeae; test: Antibacterial activity against Neisseria gonorrhoeae WHO A; how it was run: as §3
[20] = test system: Neisseria gonorrhoeae; test: Antibacterial activity against Neisseria gonorrhoeae WHO G; how it was run: as §3
[21] = test system: Neisseria gonorrhoeae; test: Antibacterial activity against Neisseria gonorrhoeae WHO Z; how it was run: as §3
[22] = test system: Neisseria gonorrhoeae; test: Antibacterial activity against Neisseria gonorrhoeae WHO O; how it was run: as §3
[23] = test system: Neisseria gonorrhoeae; test: Antibacterial activity against Neisseria gonorrhoeae WHO B; how it was run: as §3
[24] = test system: Neisseria gonorrhoeae; test: Antibacterial activity against Neisseria gonorrhoeae WHO K; how it was run: as §3
[25] = test system: Neisseria gonorrhoeae; test: Antibacterial activity against Neisseria gonorrhoeae WHO Q; how it was run: as §3

Compound | MIC [1] | MIC [2] | MIC [3] | MIC [4] | MIC [5] | MIC [6] | MIC [7] | MIC [8] | MIC [9] | MIC [10] | MIC [11] | MIC [12] | MIC [13] | MIC [14] | MIC [15] | MIC [16] | MIC [17] | MIC [18] | MIC [19] | MIC [20] | further results
CCCCCCCCCN1CCN(c2c(F)cc3c(=O)c(C(=O)O)cn(C4CC4)c3c2OC)CC1 | > 64 µg/mL | > 64 µg/mL | ≥ 64 µg/mL | 8 µg/mL (≈ 16.4 µM) | 0.25 µg/mL (≈ 0.513 µM) | 2 µg/mL (≈ 4.1 µM) | 8 µg/mL (≈ 16.4 µM) | ≥ 64 µg/mL | ≥ 64 µg/mL | 64 µg/mL (≈ 131 µM) | 64 µg/mL (≈ 131 µM) | 64 µg/mL (≈ 131 µM) | 8 µg/mL (≈ 16.4 µM) | > 64 µg/mL | – | – | – | – | – | – | –
CCCCCCCCCCN1CCN(c2c(F)cc3c(=O)c(C(=O)O)cn(C4CC4)c3c2OC)CC1 | > 64 µg/mL | > 64 µg/mL | ≥ 64 µg/mL | ≥ 64 µg/mL | 0.12 µg/mL (≈ 0.239 µM) | > 64 µg/mL | 32 µg/mL (≈ 63.8 µM) | > 64 µg/mL | > 64 µg/mL | 64 µg/mL (≈ 128 µM) | ≥ 64 µg/mL | 64 µg/mL (≈ 128 µM) | ≥ 32 µg/mL | > 64 µg/mL | 1 µg/mL (≈ 1.99 µM) | 0.25 µg/mL (≈ 0.498 µM) | ≥ 64 µg/mL | 256 µg/mL (≈ 510 µM) | 0.5 µg/mL (≈ 0.997 µM) | 8 µg/mL (≈ 15.9 µM) | MIC [21]: ≥ 64 µg/mL; MIC [22]: 1 µg/mL (≈ 1.99 µM); MIC [23]: 1 µg/mL (≈ 1.99 µM); MIC [24]: 256 µg/mL (≈ 510 µM); MIC [25]: 2 µg/mL (≈ 3.99 µM)
CCOCCOCCN1CCN(c2c(F)cc3c(=O)c(C(=O)O)cn(C4CC4)c3c2OC)CC1 | – | – | – | – | 2 µg/mL (≈ 4.19 µM) | 1 µg/mL (≈ 2.09 µM) | 0.5 µg/mL (≈ 1.05 µM) | – | – | – | – | – | 0.5 µg/mL (≈ 1.05 µM) | – | – | – | – | – | – | – | –
CCCCCCCCCCCN1CCN(c2c(F)cc3c(=O)c(C(=O)O)cn(C4CC4)c3c2OC)CC1 | > 64 µg/mL | ≥ 64 µg/mL | 64 µg/mL (≈ 124 µM) | ≥ 64 µg/mL | 0.5 µg/mL (≈ 0.97 µM) | 8 µg/mL (≈ 15.5 µM) | 32 µg/mL (≈ 62.1 µM) | > 64 µg/mL | > 64 µg/mL | 64 µg/mL (≈ 124 µM) | ≥ 64 µg/mL | 64 µg/mL (≈ 124 µM) | 16 µg/mL (≈ 31 µM) | > 64 µg/mL | – | – | – | – | – | – | –
O=C(O)c1cn(C2CC2)c2cc(N3CCNCC3)c(F)cc2c1=O [CIPROFLOXACIN] | – | > 32 µg/mL | > 32 µg/mL | – | 0.004 µg/mL (≈ 0.0121 µM) | – | 0.25 µg/mL (≈ 0.754 µM) | > 32 µg/mL | > 32 µg/mL | > 32 µg/mL | > 32 µg/mL | 0.5 µg/mL (≈ 1.51 µM) | – | > 32 µg/mL | 0.004 µg/mL (≈ 0.0121 µM) | 0.002 µg/mL (≈ 0.00604 µM) | 2 µg/mL (≈ 6.04 µM) | 32 µg/mL (≈ 96.6 µM) | 0.002 µg/mL (≈ 0.00604 µM) | 0.125 µg/mL (≈ 0.377 µM) | MIC [21]: > 32 µg/mL; MIC [22]: 0.004 µg/mL (≈ 0.0121 µM); MIC [23]: 0.008 µg/mL (≈ 0.0241 µM); MIC [24]: ≥ 32 µg/mL; MIC [25]: 0.008 µg/mL (≈ 0.0241 µM)
COc1c(N2C[C@@H]3CCCN[C@@H]3C2)c(F)cc2c(=O)c(C(=O)O)cn(C3CC3)c12 [MOXIFLOXACIN] | 1 µg/mL (≈ 2.49 µM) | 1 µg/mL (≈ 2.49 µM) | 0.5 µg/mL (≈ 1.25 µM) | 0.5 µg/mL (≈ 1.25 µM) | 0.06 µg/mL (≈ 0.149 µM) | 0.06 µg/mL (≈ 0.149 µM) | 0.06 µg/mL (≈ 0.149 µM) | 16 µg/mL (≈ 39.9 µM) | 8 µg/mL (≈ 19.9 µM) | 4 µg/mL (≈ 9.96 µM) | 2 µg/mL (≈ 4.98 µM) | 0.25 µg/mL (≈ 0.623 µM) | – | – | 0.016 µg/mL (≈ 0.0399 µM) | 0.004 µg/mL (≈ 0.00996 µM) | 2 µg/mL (≈ 4.98 µM) | 16 µg/mL (≈ 39.9 µM) | 0.004 µg/mL (≈ 0.00996 µM) | 0.03 µg/mL (≈ 0.0747 µM) | MIC [21]: 2 µg/mL (≈ 4.98 µM); MIC [22]: 0.016 µg/mL (≈ 0.0399 µM); MIC [23]: 0.008 µg/mL (≈ 0.0199 µM); MIC [24]: 2 µg/mL (≈ 4.98 µM); MIC [25]: 0.016 µg/mL (≈ 0.0399 µM)
